From ChEMBL document CHEMBL1772954, “Antifungal, cytotoxic and SAR studies of a series of N-alkyl, N-aryl and N-alkylphenyl-1,4-pyrrolediones and related compounds” (Bioorg Med Chem, 2011) come the findings set out here.

Structures are written as SMILES. Values after ≈ are worked out from the molar mass of the structure shown.

As usually defined, the MFC is the smallest concentration meeting the test's criterion for killing the fungus. The MIC is the least concentration at which growth counts as inhibited. A low value points to inhibition by little substance. Broadly, the GI50 is the concentration that inhibits growth by half. By HC50 is commonly meant the concentration giving 50% haemolysis.

The subject of one series is Nannizzia gypsea. Nature of the series: Antifungal activity against Microsporum gypseum C 115 2000. It is filed as functional. An outline of the steps:
(§1)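 Dermatophytes tested by CLSI M38-A2 microdilution in MOPS-buffered RPMI-1640 at pH 7.0. Inoculum 1-5 × 10^3 CFU/mL; compounds 250 to 0.24 µg/ml in twofold steps, final DMSO <1%. Incubated at 28 °C in a moist, dark chamber and read according to control growth. MIC is the lowest concentration with complete inhibition. MFC is the lowest concentration with no growth after duplicate subculture on SDA.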

For series [1], the system named is Trichophyton mentagrophytes. Nature of the series: Antifungal activity against Trichophyton mentagrophytes ATCC 9972. Type of series: functional. The method in brief: as §1
The test system of another series is SF-268. The series is described as follows: Cytotoxicity against human SF268 cells assessed as cell growth after 2 days by sulforhodamine B assay. It is filed as functional. To be noted: SF-268, 48 h. An outline of the steps:
(§2)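 NCI cell lines were run by the Monks method: cells were plated with compounds from DMSO stocks and incubated 2 days at 37 °C in 5% CO2, in duplicate. Cells were fixed with cold TCA, stained with 0.4% SRB, and the bound dye was solubilized in 10 mM tris-base and read at 515 nm. The zero-day control was subtracted, and GI50 was taken from the curves.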
(The SRB assay estimates cell density from bound dye.)

The next series concerns MCF7. The series is described as follows: Cytotoxicity against human MCF7 cells assessed as cell growth after 2 days by sulforhodamine B assay. Type of series: functional. To be noted: MCF7, 48 h. The method in brief:
as §2

In a further series the test system is Trichophyton rubrum. The series is described as follows: Antifungal activity against Trichophyton rubrum C 113 2000. Type of series: functional. The method in brief:
as §1

Series [2] in a line: Cytotoxicity against human erythrocytes assessed as hemolysis by spectrometric analysis. Type of series: cell-based, Erythrocyte. An outline of the steps: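 Human heparinized red blood cells were washed in PBS at pH 7.0 and suspended at 4% in sterile 5% glucose. Compounds from DMSO stocks were diluted in 5% glucose to final concentrations of 250 to 0.24 µg/ml and incubated with the cells at 37 °C. Released hemoglobin was read at 540 nm. HC50 is the concentration giving 50% lysis relative to the drug-free value.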

The subject of the next series is Cryptococcus neoformans. Nature of the series: Antifungal activity against Cryptococcus neoformans ATCC 32264. It is filed as functional. The method in brief:
(§3)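 CLSI M27-A3 broth microdilution in RPMI-1640 buffered to pH 7.0 with MOPS. Inoculum 1-5 × 10^3 CFU/mL. Compound twofold dilutions from 250 to 0.24 µg/ml, final DMSO <1%. Incubated at 35 °C in a moist, dark chamber and read at 48 h. MIC is the lowest concentration giving total growth inhibition. For MFC, 5 µL from clear wells was plated in duplicate on SDA; MFC is the lowest concentration with no growth.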

The subject of a further series is Aspergillus fumigatus. The series is described as follows: Antifungal activity against Aspergillus fumigatus ATCC 26934. Type of series: functional. The method in brief:
(§4)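 Broth microdilution per CLSI M38-A2 in RPMI-1640 with MOPS at pH 7.0. Inoculum 1-5 × 10^3 CFU/mL, with twofold compound dilutions spanning 250-0.24 µg/ml (final DMSO <1%). Plates incubated at 35 °C, moist and dark, and read when the control fungus had grown. MIC is total growth inhibition. MFC comes from subculturing clear wells in duplicate onto SDA.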

A further series deals with NCI-H460. Nature of the series: Cytotoxicity against human H460 cells assessed as cell growth after 2 days by sulforhodamine B assay. It is filed as functional. The settings on record: NCI-H460, 48 h. The method in brief:
as §2

The test system of the next series is Aspergillus niger. Nature of the series: Antifungal activity against Aspergillus niger ATCC 9029. It is filed as functional. An outline of the steps:
as §4

For the next series, the system named is Saccharomyces cerevisiae. Nature of the series: Antifungal activity against Saccharomyces cerevisiae ATCC 9763. It is filed as functional. The method in brief:
as §3

Another series concerns Candida albicans. Nature of the series: Antifungal activity against Candida albicans ATCC 10213. It is filed as functional. The method in brief: as §3
Another series concerns Candida tropicalis. The series is described as follows: Antifungal activity against Candida tropicalis C 131 2000. Type of series: functional. The method in brief:
as §3

The next series deals with Aspergillus flavus. Nature of the series: Antifungal activity against Aspergillus flavus ATCC 9170. Type of series: functional. The method in brief: as §4

In the case of `CN1C(=O)C=CC1=O`, the MFC amounted to 7.81 µg/mL (≈ 70.3 µM) in the series with Nannizzia gypsea; 15.6 µg/mL (≈ 141 µM) in [1]; 15.6 µg/mL (≈ 141 µM) against Trichophyton rubrum; 62.5 µg/mL (≈ 563 µM) against Cryptococcus neoformans; 62.5 µg/mL (≈ 563 µM) against Aspergillus fumigatus; 15.6 µg/mL (≈ 141 µM) in the series on Aspergillus niger. Moreover, the MFC in the series with Saccharomyces cerevisiae came out at 15.6 µg/mL (≈ 141 µM); against Candida albicans it was 125 µg/mL (≈ 1130 µM); against Candida tropicalis it was 62.5 µg/mL (≈ 563 µM); in the series on Aspergillus flavus, 31.2 µg/mL (≈ 281 µM). For the same compound, the MIC against Nannizzia gypsea worked out at 7.81 µg/mL (≈ 70.3 µM); in series [1], 7.81 µg/mL (≈ 70.3 µM); against Trichophyton rubrum, 3.9 µg/mL (≈ 35.1 µM); in the series with Cryptococcus neoformans it was 15.6 µg/mL (≈ 141 µM); in the series on Aspergillus fumigatus it was 15.6 µg/mL (≈ 141 µM); against Aspergillus niger, 7.81 µg/mL (≈ 70.3 µM). Further, the MIC in the series on Saccharomyces cerevisiae was 7.81 µg/mL (≈ 70.3 µM); in the series on Candida albicans, 62.5 µg/mL (≈ 563 µM); in the series with Candida tropicalis it was 31.2 µg/mL (≈ 281 µM); in the series on Aspergillus flavus, 15.6 µg/mL (≈ 141 µM). Besides, the GI50 in the series on SF-268, with MCF7 and with NCI-H460 was > 10 µg/mL each time. Besides, the HC50 in series [2] is > 250 µg/mL.

With `O=C1C(Cl)=C(Cl)C(=O)N1CCc1ccccc1`, the MFC in the series with Nannizzia gypsea worked out at 31.2 µg/mL (≈ 116 µM); in series [1], 15.6 µg/mL (≈ 57.9 µM); in the series with Trichophyton rubrum, 7.81 µg/mL (≈ 28.9 µM); against Cryptococcus neoformans, 7.81 µg/mL (≈ 28.9 µM); against Aspergillus fumigatus, 15.6 µg/mL (≈ 57.9 µM); against Aspergillus niger it was 31.2 µg/mL (≈ 116 µM). The MFC against Saccharomyces cerevisiae stood at 7.81 µg/mL (≈ 28.9 µM); in the series with Candida albicans, 15.6 µg/mL (≈ 57.9 µM); in the series with Candida tropicalis, 31.2 µg/mL (≈ 116 µM); with Aspergillus flavus, 15.6 µg/mL (≈ 57.9 µM). The MIC was determined as 15.6 µg/mL (≈ 57.9 µM) in the series on Nannizzia gypsea; 7.81 µg/mL (≈ 28.9 µM) in [1]; 3.9 µg/mL (≈ 14.4 µM) in the series with Trichophyton rubrum; 7.81 µg/mL (≈ 28.9 µM) against Cryptococcus neoformans; 15.6 µg/mL (≈ 57.9 µM) against Aspergillus fumigatus; 15.6 µg/mL (≈ 57.9 µM) in the series on Aspergillus niger. The MIC with Saccharomyces cerevisiae turned out to be 3.9 µg/mL (≈ 14.4 µM); with Candida albicans, 7.81 µg/mL (≈ 28.9 µM); with Candida tropicalis, 15.6 µg/mL (≈ 57.9 µM); in the series with Aspergillus flavus, 15.6 µg/mL (≈ 57.9 µM). In addition, the GI50 in the series with SF-268, in the series with MCF7 and with NCI-H460 was > 10 µg/mL each time. Also, in series [2], the HC50 was > 250 µg/mL.

On to `O=C1C=CC(=O)N1CCCCc1ccccc1`, for which the MFC against Nannizzia gypsea was found to be 1.95 µg/mL (≈ 8.5 µM); in series [1] it was 7.81 µg/mL (≈ 34.1 µM); against Trichophyton rubrum it was 0.97 µg/mL (≈ 4.23 µM); with Cryptococcus neoformans, 31.2 µg/mL (≈ 136 µM); in the series on Aspergillus fumigatus, 31.2 µg/mL (≈ 136 µM); against Aspergillus niger it was 7.81 µg/mL (≈ 34.1 µM). For the same compound, the MFC with Saccharomyces cerevisiae was found to be 1.95 µg/mL (≈ 8.5 µM); against Candida albicans, 7.81 µg/mL (≈ 34.1 µM); against Candida tropicalis, 15.6 µg/mL (≈ 68.2 µM); in the series with Aspergillus flavus, 15.6 µg/mL (≈ 68.2 µM). Moreover, the MIC was found to be 0.97 µg/mL (≈ 4.23 µM) with Nannizzia gypsea; 3.9 µg/mL (≈ 17 µM) in [1]; 0.48 µg/mL (≈ 2.09 µM) in the series with Trichophyton rubrum; 15.6 µg/mL (≈ 68.2 µM) with Cryptococcus neoformans; 15.6 µg/mL (≈ 68.2 µM) against Aspergillus fumigatus; 7.81 µg/mL (≈ 34.1 µM) against Aspergillus niger. The MIC came to 0.97 µg/mL (≈ 4.23 µM) in the series on Saccharomyces cerevisiae, 3.9 µg/mL (≈ 17 µM) with Candida albicans, 7.81 µg/mL (≈ 34.1 µM) against Candida tropicalis and 7.81 µg/mL (≈ 34.1 µM) against Aspergillus flavus. Besides, the GI50 in the series on SF-268, in the series on MCF7 and in the series with NCI-H460 was > 10 µg/mL throughout. Further, the HC50 in series [2] was > 250 µg/mL.

`O=C1C=CC(=O)N1c1ccccc1`: the minimal fungicidal concentration (MFC) was 15.6 µg/mL (≈ 90.3 µM) in the series with Nannizzia gypsea; 7.81 µg/mL (≈ 45.1 µM) in series [1]; 7.81 µg/mL (≈ 45.1 µM) against Trichophyton rubrum; 62.5 µg/mL (≈ 361 µM) in the series on Cryptococcus neoformans; > 250 µg/mL against Aspergillus fumigatus; 62.5 µg/mL (≈ 361 µM) in the series with Aspergillus niger. Besides, the MFC with Saccharomyces cerevisiae amounted to 7.81 µg/mL (≈ 45.1 µM); against Candida albicans, 7.81 µg/mL (≈ 45.1 µM); against Candida tropicalis, 15.6 µg/mL (≈ 90.3 µM); in the series with Aspergillus flavus, 125 µg/mL (≈ 722 µM). The MIC against Nannizzia gypsea was found to be 7.81 µg/mL (≈ 45.1 µM); in [1], 7.81 µg/mL (≈ 45.1 µM); in the series with Trichophyton rubrum, 3.9 µg/mL (≈ 22.5 µM); against Cryptococcus neoformans, 15.6 µg/mL (≈ 90.3 µM); in the series with Aspergillus fumigatus it was 250 µg/mL (≈ 1440 µM); against Aspergillus niger it was 31.2 µg/mL (≈ 180 µM). Besides, the MIC was determined as 3.9 µg/mL (≈ 22.5 µM) with Saccharomyces cerevisiae, 3.9 µg/mL (≈ 22.5 µM) against Candida albicans and 62.5 µg/mL (≈ 361 µM) against Aspergillus flavus. For the same compound, the GI50 with SF-268, with MCF7 and with NCI-H460 was > 10 µg/mL in each case. For the same compound, in series [2], the HC50 was > 250 µg/mL.
